Published values from different studies.
Compare with care: the assays were run in different laboratories.
CDK4: Cyclin-dependent kinase 4 (CDK4, Homo sapiens, UniProt P11802)
CDK4 with cyclin D3: Cyclin-dependent kinase 4, with cyclin D3 (CDK4, Homo sapiens, UniProt P11802)
CDK4 with cyclin D1: Cyclin-dependent kinase 4, with cyclin D1 (CDK4, Homo sapiens, UniProt P11802)

CC#CC(=O)N1CCC[C@H]1c1nc(-c2ccc(C(=O)Nc3ccccn3)cc2)c2c(N)nccn12  inhibition (CDK4; enzyme activity, inhibitor; 1 µM): 0%
CC(C)S(=O)(=O)c1ccc2nccc(Nc3ccc4sc(C5CCCC5)nc4c3)c2c1  activity vs control (CDK4 with cyclin D3; enzyme activity, inhibitor; 1 µM): 102%
C[C@]1(O)CCCN(c2nc(Nc3ccc(S(=O)(=O)N[C@H]4CC[C@H](CN5CCN(c6ccc(C7CCC(=O)NC7=O)cc6F)CC5)CC4)cc3F)ncc2C(F)(F)F)C1 (some centres unmarked)  remaining binding (CDK4 with cyclin D3; binding, competition with immobilised ligand; 1 µM): 96%
C=CC(=O)N1CCC([C@@H]2CCNc3c(C(N)=O)c(-c4ccc(Oc5ccccc5)cc4)nn32)CC1  inhibition (CDK4 with cyclin D1; enzyme activity, inhibitor; 1 µM): 0%
CNS(=O)(=O)c1ccc(Nc2ncc(C(F)(F)F)c(N3CCC[C@](C)(O)C3)n2)c(C)c1  remaining binding (CDK4; binding, competition with immobilised ligand; 1 µM): 71%
CO[C@@H]1[C@H](N(C)C(=O)c2ccccc2)C[C@H]2O[C@]1(C)n1c3ccccc3c3c4c(c5c6ccccc6n2c5c31)C(=O)NC4  inhibition (CDK4 with cyclin D1; enzyme activity, inhibitor; 1 µM): 4%
COc1ccc2[nH]c3c4[nH]c5ccc(OC)cc5c4c4c(c3c2c1)C(=O)NC4=O  remaining binding (CDK4 with cyclin D1; binding; 1 µM): 82%
C1=C/COCc2cc(ccc2OCCN2CCCC2)Nc2nccc(n2)-c2cccc(c2)COC/1  remaining binding (CDK4 with cyclin D1; binding; 0.1 µM): 48%
CN1CCN(C(=O)c2ccc(NC(=O)Nc3ccc(N(C)c4ccnc(Nc5ccc(CS(C)(=O)=O)cc5)n4)cc3)cc2)CC1  remaining binding (CDK4; binding; 1 µM): 83%
C[C@]1(O)CCCN(c2nc(Nc3ccc(S(=O)(=O)N[C@H]4CC[C@H](CN5CCN(c6ccc(C7CCC(=O)NC7=O)cc6F)CC5)CC4)cc3Cl)ncc2C(F)(F)F)C1 (some centres unmarked)  remaining binding (CDK4 with cyclin D1; binding, competition with immobilised ligand; 1 µM): 91%
CCCCC(=O)Nc1ccc(-c2ccc3ncn(CCC)c(=O)c3c2)cn1  remaining binding (CDK4 with cyclin D1; binding, competition with immobilised ligand; 0.5 µM): 100%
